In ChEMBL document CHEMBL4024769, “Synthesis and Investigation of Photophysical and Biological Properties of Novel S-Containing Bacteriopurpurinimides” (J Med Chem, 2017):

Legend:
[1] = Drug distribution in mouse S37 cell nuclear membrane at 1 uM for 4 hrs by laser scanning confocal microscopic analysis; assay type: ADME
How it was run: (§1)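 Mouse sarcoma S37 cells exposed to 1 μM photosensitizer for 4 h, then imaged by laser scanning confocal microscopy with a 63×/1.46 oil objective. Excitation 543 nm at 10 μW; emission collected above 655 nm on an APD detector. Intracellular localization judged against transmitted-light images.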

[2] = Phototoxicity against mouse S37 cells implanted in F1 mouse assessed as tumor growth inhibition at 2.5 mg/kg, iv preincubated for 30 mins with subsequent 150 J/cm2 irradiation measured on day 18 post irradiation relative to control; assay type: functional; conditions: S37, light or radiation study, read-out: TGI
How it was run: (§2)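 S37 sarcoma mice treated on day 7 of tumor growth with compound iv; tumors 140–160 mm3 beforehand, droperidol 0.25 mg ip as anesthetic. LED irradiation at 800 ± 21 nm, 100 mW/cm2, 150 J/cm2, given 15 or 30 min after dosing. Controls got iv 0.9% NaCl. Volume = d1×d2×d3×0.52; TGI = […]×100%.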

[3] = Drug uptake in liver tumor of F1 mouse implanted with mouse S37 cells assessed as normalized fluorescence at 2.5 mg/kg, iv measured up to 24 hrs post injection in presence of He-Ne laser radiation by local fluorescence spectroscopic analysis; assay type: ADME, organism-based; conditions: in vivo
How it was run: (§3)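 Single iv dose of 2.5 mg/kg given to F1 mice bearing S37 sarcoma. Skin, muscle, liver, kidney, spleen and tumor taken from three animals each at 0.25, 0.5, 2, 4 and 24 h and read ex vivo by contact local fluorescence spectroscopy. He–Ne 632.8 nm excitation; 640–900 nm integral normalized to backscattered laser signal (FN).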

[4] = Drug uptake in spleen tumor of F1 mouse implanted with mouse S37 cells assessed as normalized fluorescence at 2.5 mg/kg, iv measured up to 24 hrs post injection in presence of He-Ne laser radiation by local fluorescence spectroscopic analysis; assay type: ADME, organism-based; conditions: in vivo; how it was run: as §3
[5] = Phototoxicity against mouse S37 cells implanted in F1 mouse assessed as tumor growth inhibition at 2.5 mg/kg, iv preincubated for 30 mins with subsequent 150 J/cm2 irradiation measured on day 8 post irradiation relative to control; assay type: functional; conditions: S37, light or radiation study, read-out: TGI; how it was run: as §2
[6] = Phototoxicity against mouse S37 cells implanted in F1 mouse assessed as tumor growth inhibition at 2.5 mg/kg, iv preincubated for 30 mins with subsequent 150 J/cm2 irradiation measured on day 15 post irradiation relative to control; assay type: functional; conditions: S37, light or radiation study, read-out: TGI; how it was run: as §2
[7] = Drug uptake in skin tumor of F1 mouse implanted with mouse S37 cells assessed as normalized fluorescence at 2.5 mg/kg, iv measured up to 24 hrs in presence of He-Ne laser radiation by local fluorescence spectroscopic analysis; assay type: ADME, organism-based; conditions: in vivo
How it was run: (§4)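 S37 sarcoma-bearing immunocompetent F1 mice (18−22 g) given PS 2.5 mg/kg iv. Animals sacrificed at 0.25, 0.5, 2, 4 and 24 h, with three animals per time point. Skin, tumor and organ samples were read ex vivo by contact local fluorescence spectroscopy under He−Ne 632.8 nm excitation. Integrated 640−900 nm emission was normalized to the backscattered laser signal to give FN.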

[8] = Drug uptake in kidney tumor of F1 mouse implanted with mouse S37 cells assessed as normalized fluorescence at 2.5 mg/kg, iv measured up to 24 hrs post injection in presence of He-Ne laser radiation by local fluorescence spectroscopic analysis; assay type: ADME, organism-based; conditions: in vivo; how it was run: as §3
[9] = Phototoxicity against rat Sarcoma M1 cells implanted in rat assessed as apoptotic index at 2.5 mg/kg, ip administered as single dose on day 11 after inoculation followed by 300 J/cm2 irradiation after 2.5 to 3 hrs measured on day 12 post photodynamic therapy (reference value: 0.37 +/- 0.06%); assay type: functional
How it was run: (§5)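 Rats with M1 sarcoma implanted subcutaneously in the left thigh were randomized on day 10, 25 per group. Single ip dose of 2.5 mg/kg on day 11; laser irradiation 2.5–3 h later at 810 nm, 0.51 W/cm2, 300 J/cm2, 10 min over a 1.5 cm field. Five rats sampled per time point for H&E histology, PCNA immunohistochemistry (1:200) and tumor volume. Untreated controls; Student's test, p < 0.05.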

[10] = Drug distribution in mouse S37 cell cytoplasmic vesicles at 1 uM for 4 hrs by laser scanning confocal microscopic analysis; assay type: ADME; how it was run: as §1
[11] = Drug uptake in tumor of F1 mouse implanted with mouse S37 cells at 2.5 mg/kg, iv measured after 2 hrs in presence of He-Ne laser radiation by local fluorescence spectroscopic analysis; assay type: ADME, organism-based, Neoplasm; conditions: in vivo; how it was run: as §3
[12] = Dark toxicity against mouse S37 cells assessed as cell growth inhibition up to 15 uM after 24 hrs by MTT assay; assay type: cell-based; conditions: s37, 24 h
How it was run: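 S37 mouse sarcoma cells in DMEM with 2 mM L-glutamine and 10% FBS, 37 °C, 5% CO2. Compound added 24 h after plating and kept without irradiation for 24 h in the dark. Survival scored visually and by MTT colorimetry.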

[13] = Drug distribution in mouse S37 cell membrane at 1 uM for 4 hrs by laser scanning confocal microscopic analysis; assay type: ADME, cell-based; how it was run: as §1
[14] = Drug distribution in mouse S37 cell cytoplasm at 1 uM for 4 hrs by laser scanning confocal microscopic analysis; assay type: ADME; how it was run: as §1
[15] = Phototoxicity against rat Sarcoma M1 cells implanted in rat assessed as apoptotic index at 2.5 mg/kg, ip administered as single dose on day 11 after inoculation followed by 300 J/cm2 irradiation after 2.5 to 3 hrs measured on day 3 post photodynamic therapy (reference value: 0.31 +/- 0.02%); assay type: functional; how it was run: as §5
[16] = Drug distribution in mouse S37 cell cytoplasmic vesicles at 1 uM for 4 hrs by microspectroscopy; assay type: ADME
[17] = Drug uptake in tumor of F1 mouse implanted with mouse S37 cells at 2.5 mg/kg, iv measured after 24 hrs in presence of He-Ne laser radiation by local fluorescence spectroscopic analysis; assay type: ADME, organism-based, Neoplasm; conditions: in vivo; how it was run: as §3
Mus musculus = assay: Toxicity in F1 mouse implanted with mouse S37 cells at 2.5 mg/kg, iv preincubated for 15 to 30 mins with subsequent 150 J/cm2 irradiation measured up to 16 days post irradiation; assay type: organism-based; conditions: in vivo, 384 h
How it was run: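 F1 mice bearing S37 sarcoma (140−160 mm3) were treated on day 7 of tumour growth with 2.5 or 5.0 mg/kg iv; controls received iv 0.9% NaCl. Animals were anaesthetised with droperidol 0.25 mg/animal ip. LED irradiation (800 ± 21 nm, 100 mW/cm2, 150 J/cm2) followed 15 or 30 min after dosing. Tumour volume was calculated as d1×d2×d3×0.52, with TGI computed versus controls. Tumour-free animals were followed for 90 d.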

[18] = Phototoxicity against mouse S37 cells implanted in F1 mouse assessed as tumor growth inhibition at 2.5 mg/kg, iv preincubated for 30 mins with subsequent 150 J/cm2 irradiation measured on day 11 post irradiation relative to control; assay type: functional; conditions: S37, light or radiation study, read-out: TGI; how it was run: as §2
[19] = Phototoxicity against mouse S37 cells implanted in F1 mouse assessed as tumor growth inhibition at 2.5 mg/kg, iv preincubated for 30 mins with subsequent 150 J/cm2 irradiation measured on day 20 post irradiation relative to control; assay type: functional; conditions: S37, light or radiation study, read-out: TGI; how it was run: as §2
[20] = Drug uptake in skin tumor of F1 mouse implanted with mouse S37 cells assessed as normalized fluorescence at 2.5 mg/kg, iv measured after 30 mins post injection in presence of He-Ne laser radiation by local fluorescence spectroscopic analysis; assay type: ADME, organism-based; conditions: in vivo, 0.5 h; how it was run: as §4

SMILES | Drug uptake [1] | inhibition in vivo at 2.5 mg/kg [2] | Drug uptake [3] | Drug uptake [4] | inhibition in vivo at 2.5 mg/kg [5] | inhibition in vivo at 2.5 mg/kg [6] | Flu intensity [7] | Drug uptake [8] | Drug uptake [10] | Drug uptake [11] | Activity [12] | Drug uptake [13] | Drug uptake [14] | Drug uptake [16] | Drug uptake [17] | Activity (Mus musculus) | inhibition in vivo at 2.5 mg/kg [18] | inhibition in vivo at 2.5 mg/kg [19] | other results
CCCO/N=C(\C)c1c(C)c2cc3nc(c4c5[nH]c(cc6nc(cc1[nH]2)[C@@H](C)[C@@H]6CC)c(C)c5C(=O)N(OCCC)C4=O)[C@H](CCC(=O)NCCSSCCNC(=O)CC[C@@H]1c2nc(cc4[nH]c(cc5nc(cc6[nH]c7c2C(=O)N(OCCC)C(=O)c7c6C)[C@H](CC)[C@H]5C)c(/C(C)=N/OCCC)c4C)[C@H]1C)[C@H]3C | Not Active | 88% | Active | Active | 100% | 93.9% | 2 RU | Active | Active | Active | Non-Toxic | Not Active | Not Active | Active | Not Active | Non-Toxic | 97.4% | 75.5% | Activity [9]: 0.42%; Activity [15]: 0.43%; Flu intensity [20]: 2.2 RU
CCCO/N=C(\C)c1c(C)c2cc3nc(c4c5[nH]c(cc6nc(cc1[nH]2)[C@H](C)[C@H]6CC)c(C)c5C(=O)N(OCCC)C4=O)[C@@H](CCC(=O)OC)[C@@H]3C | Not Active | 77.1% | Active | Active | 100% | 81.5% | 2 RU | Active | Active | Active | Non-Toxic | Not Active | Not Active | Active | Not Active | Non-Toxic | 88.6% | 65.9% | 
